The text below walks through data of ChEMBL document CHEMBL1135657, “Novel dual inhibitors of AChE and MAO derived from hydroxy aminoindan and phenethylamine as potential treatment for Alzheimer's disease” (J Med Chem, 2002).

One may read the IC50 as the concentration that gives 50% inhibition. A higher IC50 goes with weaker potency in that assay.

Data set [1] deals with T1, Butyrylcholinesterase (Equus caballus, UniProt Q9N1N9). Kind of data set: In vitro inhibitory concentration against Butyrylcholinesterase of horse serum; value ranges from 0.20-0.36. The method, boiled down:
(§1)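 Ellman assay followed, with 200 µM butyrylthiocholine as substrate. Runs were in triplicate with four-point dose-response curves. IC50 and fiducial limits came from log concentration versus % inhibition.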

The target of data set [2] is T1, Butyrylcholinesterase. Description: In vitro inhibitory concentration against Butyrylcholinesterase of horse serum; value ranges from 1.00-1.20. In short, it runs like this:
as §1

Data set [3] deals with T2, Amine oxidase [flavin-containing] B (Rattus norvegicus, UniProt P19643).
T2 sequence (P19643 whole entry): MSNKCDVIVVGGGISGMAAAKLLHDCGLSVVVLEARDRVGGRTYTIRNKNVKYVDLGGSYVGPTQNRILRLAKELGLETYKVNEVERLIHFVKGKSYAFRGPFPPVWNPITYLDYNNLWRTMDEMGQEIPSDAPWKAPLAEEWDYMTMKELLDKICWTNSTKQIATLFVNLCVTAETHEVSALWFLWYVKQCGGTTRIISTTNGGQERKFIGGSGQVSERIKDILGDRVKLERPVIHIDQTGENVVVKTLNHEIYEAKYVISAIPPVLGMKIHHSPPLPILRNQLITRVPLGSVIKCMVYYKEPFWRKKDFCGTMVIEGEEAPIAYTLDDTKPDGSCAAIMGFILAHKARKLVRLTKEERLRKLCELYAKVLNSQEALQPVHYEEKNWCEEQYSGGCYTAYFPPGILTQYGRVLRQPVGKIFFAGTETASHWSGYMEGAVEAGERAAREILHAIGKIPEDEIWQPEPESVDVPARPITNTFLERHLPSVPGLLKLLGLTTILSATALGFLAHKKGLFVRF
Description: In vitro inhibitory concentration against Monoamine oxidase B of rat brain homogenates; value ranges from 4.8-6.9. In kind it is tissue-based.

For data set [4], the target named is T3, Amine oxidase [flavin-containing] A (Rattus norvegicus, UniProt P21396).
T3 sequence (P21396 whole entry): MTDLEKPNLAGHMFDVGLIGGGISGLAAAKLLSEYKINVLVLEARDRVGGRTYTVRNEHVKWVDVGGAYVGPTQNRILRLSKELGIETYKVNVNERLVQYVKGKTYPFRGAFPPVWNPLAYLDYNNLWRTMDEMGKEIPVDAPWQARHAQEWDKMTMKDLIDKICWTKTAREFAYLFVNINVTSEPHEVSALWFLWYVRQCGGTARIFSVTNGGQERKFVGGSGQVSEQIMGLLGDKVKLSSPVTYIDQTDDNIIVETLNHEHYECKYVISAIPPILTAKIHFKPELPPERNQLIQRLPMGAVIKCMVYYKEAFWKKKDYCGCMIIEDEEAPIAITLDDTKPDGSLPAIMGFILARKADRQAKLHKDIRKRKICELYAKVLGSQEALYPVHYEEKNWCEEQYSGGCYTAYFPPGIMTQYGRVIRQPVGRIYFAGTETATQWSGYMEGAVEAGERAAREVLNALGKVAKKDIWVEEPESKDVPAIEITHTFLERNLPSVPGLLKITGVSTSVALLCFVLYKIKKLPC
Kind of data set: In vitro inhibitory concentration against Monoamine oxidase A of rat brain homogenates; value ranges from 6.3-7.7. It counts as tissue-based.

For data set [5], the target named is T4, Acetylcholinesterase (Homo sapiens, UniProt P22303). Description: In vitro inhibitory concentration against purified Acetylcholinesterase of human erythrocytes; value ranges from 0.32-0.98.
T4 sequence (P22303 whole entry): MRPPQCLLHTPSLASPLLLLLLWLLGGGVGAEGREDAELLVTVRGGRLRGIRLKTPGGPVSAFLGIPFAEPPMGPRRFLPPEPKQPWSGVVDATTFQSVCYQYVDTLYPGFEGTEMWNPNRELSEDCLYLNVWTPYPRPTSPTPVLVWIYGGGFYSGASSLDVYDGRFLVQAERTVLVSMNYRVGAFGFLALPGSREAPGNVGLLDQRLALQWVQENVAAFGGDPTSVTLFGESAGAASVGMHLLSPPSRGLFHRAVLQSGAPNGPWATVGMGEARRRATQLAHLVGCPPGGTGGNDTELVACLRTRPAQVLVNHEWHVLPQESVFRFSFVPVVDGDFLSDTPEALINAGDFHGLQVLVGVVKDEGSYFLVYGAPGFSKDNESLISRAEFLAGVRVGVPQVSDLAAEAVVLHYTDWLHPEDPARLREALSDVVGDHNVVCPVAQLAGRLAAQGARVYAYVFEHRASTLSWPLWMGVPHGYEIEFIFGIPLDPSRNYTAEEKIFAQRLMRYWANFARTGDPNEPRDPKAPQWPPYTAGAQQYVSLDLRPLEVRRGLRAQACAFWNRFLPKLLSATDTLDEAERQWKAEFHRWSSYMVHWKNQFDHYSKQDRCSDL
Data set [6] addresses T1, Butyrylcholinesterase. Description: In vitro inhibitory concentration against Butyrylcholinesterase of horse serum; value ranges from 1.6-2.4. In short, it runs like this:
as §1

The target of data set [7] is T4, Acetylcholinesterase.
Data set [8] concerns the target T2, Amine oxidase [flavin-containing] B. Kind of data set: In vitro inhibitory concentration against Monoamine oxidase B of rat brain homogenates; value ranges from 0.19-0.44. It counts as tissue-based. In short, it runs like this:
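Rat brain homogenate (in 0.3 M sucrose) as enzyme source; compounds diluted 10⁻²M to 10⁻⁹M in 0.05 M phosphate buffer with 0.15 μM clorgyline; preincubated 60 min at 37 °C, then 10 μM ¹⁴C-phenylethylamine added for 20 min more; stopped with citric acid; metabolites extracted into toluene/ethyl acetate, scintillation counted; activity as % of control, tranylcypromine blank.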

The target in data set [9] is T4, Acetylcholinesterase. Kind of data set: In vitro inhibitory concentration against purified Acetylcholinesterase of human erythrocytes; value ranges from 0.44-0.49.
Data set [10] has as its target T1, Butyrylcholinesterase. Kind of data set: In vitro inhibitory concentration against Butyrylcholinesterase of horse serum; value ranges from 1.19-6.10. In short, it runs like this: as §1
Data set [11] deals with T4, Acetylcholinesterase. Description: In vitro inhibitory concentration against purified Acetylcholinesterase of human erythrocytes; value ranges from 31.2-202.
The target of data set [12] is T1, Butyrylcholinesterase. Kind of data set: In vitro inhibitory concentration against Butyrylcholinesterase of horse serum; value ranges from 10.7-43.7. The method, boiled down:
as §1

In data set [13] the target is T4, Acetylcholinesterase. Description: In vitro inhibitory concentration against purified Acetylcholinesterase of human erythrocytes; value ranges from 252-806.
Data set [14] addresses T1, Butyrylcholinesterase. Kind of data set: In vitro inhibitory concentration against Butyrylcholinesterase of horse serum; value ranges from 29.6-110. In short, it runs like this:
as §1

Data set [15] has as its target T4, Acetylcholinesterase. This is another data set of the same source.
The target of data set [16] is T1, Butyrylcholinesterase.
Data set [17] addresses T4, Acetylcholinesterase. Kind of data set: In vitro inhibitory concentration against purified Acetylcholinesterase of human erythrocytes; value ranges from 0.54-0.56.
In data set [18] the target is T3, Amine oxidase [flavin-containing] A. Kind of data set: In vitro inhibitory concentration against Monoamine oxidase A of rat brain homogenates; value ranges from 5.6-19.6. In kind it is tissue-based.
In data set [19] the target is T4, Acetylcholinesterase. Kind of data set: In vitro inhibitory concentration against purified Acetylcholinesterase of human erythrocytes; value ranges from 0.012-0.014.
Data set [20] addresses T2, Amine oxidase [flavin-containing] B. Description: In vitro inhibitory concentration against Monoamine oxidase B of rat brain homogenates. It counts as tissue-based.
The target is the same in data set [21]. Kind of data set: In vitro inhibitory concentration against Monoamine oxidase B of rat brain homogenates; value ranges from 80.-92.
The target in data set [22] is T3, Amine oxidase [flavin-containing] A. Description: In vitro inhibitory concentration against Monoamine oxidase A of rat brain homogenates; value ranges from 0.22-0.29. It counts as tissue-based.
In data set [23] the target is T4, Acetylcholinesterase. This is another data set of the same source.
Data set [24] deals with T1, Butyrylcholinesterase. Description: In vitro inhibitory concentration against Butyrylcholinesterase of horse serum; value ranges from 0.34-1.03. The method, boiled down: as §1
In data set [25] the target is T3, Amine oxidase [flavin-containing] A. Kind of data set: In vitro inhibitory concentration against Monoamine oxidase A of rat brain homogenates; value ranges from 30-230. In kind it is tissue-based.
For data set [26], the target named is T4, Acetylcholinesterase. Description: In vitro inhibitory concentration against purified Acetylcholinesterase of human erythrocytes; value ranges from 42.5-45.9.
Data set [27] can be described thus: Pseudo-first order rate constant for carbamoylation of ACHE at 50 (uM) concentration. In kind it is ADME. In short, it runs like this: (§2)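 Human erythrocyte AChE, same Ellman conditions: 200 µM […], 60 min preincubation at 37 °C, 0.1 M phosphate pH 7.4. Progressive inhibition followed at 4-5 inhibitor concentrations. Pseudo-first-order k_obs (min⁻¹) derived per concentration; apparent bimolecular carbamylation constant k_i calculated from these.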

In data set [28] the target is T3, Amine oxidase [flavin-containing] A. Kind of data set: In vitro inhibitory concentration against Monoamine oxidase A of rat brain homogenates; value ranges from 315-465. It counts as tissue-based.
Data set [29] can be described thus: Pseudo-first order rate constant for carbamoylation of ACHE at 400 (uM) concentration. In kind it is ADME. The method, boiled down:
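Pseudo-first-order rate constants kobs measured at 4-5 inhibitor concentrations following Bar-On et al. Apparent bimolecular carbamylation constant ki calculated from these.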

Data set [30] can be described thus: Pseudo-first order rate constant for carbamoylation of ACHE at 300 (uM) concentration. It counts as ADME. In short, it runs like this:
as §2

Data set [31] can be described thus: Pseudo-first order rate constant for carbamoylation of ACHE at 100 (uM) concentration. It counts as ADME. In short, it runs like this:
as §2

The nature of data set [32]: Bimolecular rate constant for carbamoylation of ACHE. In kind it is ADME. In short, it runs like this:
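Human erythrocyte AChE preincubated with inhibitor at 37 °C in 0.1 M phosphate buffer, pH 7.4, under Ellman conditions with 200 µM […]. Pseudo-first-order rate constants (k_obs) for progressive inhibition were obtained at 4-5 inhibitor concentrations. The apparent bimolecular carbamylation constant k_i was calculated from these.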

The target of data set [33] is T2, Amine oxidase [flavin-containing] B. Description: In vitro inhibitory concentration against Monoamine oxidase B of rat brain homogenates; value ranges from 18-59. It counts as tissue-based.

Structures are written as SMILES.

T1 sequence (Q9N1N9 whole entry): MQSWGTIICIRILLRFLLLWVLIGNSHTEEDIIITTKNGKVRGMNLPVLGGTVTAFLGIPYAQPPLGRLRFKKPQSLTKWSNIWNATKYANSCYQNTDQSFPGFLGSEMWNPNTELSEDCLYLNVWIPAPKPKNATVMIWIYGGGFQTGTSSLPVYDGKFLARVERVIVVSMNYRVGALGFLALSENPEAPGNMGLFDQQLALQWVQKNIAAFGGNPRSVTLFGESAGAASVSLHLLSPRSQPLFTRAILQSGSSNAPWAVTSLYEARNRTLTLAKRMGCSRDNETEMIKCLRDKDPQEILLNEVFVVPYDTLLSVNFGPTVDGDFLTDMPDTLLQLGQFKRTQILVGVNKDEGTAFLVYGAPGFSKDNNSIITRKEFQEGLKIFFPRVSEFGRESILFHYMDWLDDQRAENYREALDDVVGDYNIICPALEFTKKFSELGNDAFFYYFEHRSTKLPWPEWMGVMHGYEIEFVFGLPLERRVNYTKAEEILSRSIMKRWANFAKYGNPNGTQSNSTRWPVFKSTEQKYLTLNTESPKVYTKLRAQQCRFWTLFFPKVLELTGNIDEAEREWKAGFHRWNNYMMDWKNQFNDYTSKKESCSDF

On Butyrylcholinesterase [1], `C#CC(C)NCCc1cccc(OC(=O)N(C)CC)c1` (stereo not drawn) showed an IC50 of 240 nM.

In the case of `C#CCNC(C)Cc1cccc(OC(=O)N(C)C)c1` (stereo not drawn), the IC50 came out at 1090 nM at Butyrylcholinesterase [2], 5.7 µM in data set [3], 6.9 µM in [4] and 540 nM against Acetylcholinesterase [5].

For the compound `C#CCNCCc1cccc(OC(=O)N(C)CCC)c1`, the IC50 came out at 1900 nM against Butyrylcholinesterase [6], 15.4 µM at Acetylcholinesterase [7] and 290 nM in [8].

On to `CN(C)C(=O)Oc1cccc2c1C(N)CC2` (stereo not drawn), for which half-maximal inhibition against Acetylcholinesterase [9] (IC50) was put at 460 nM.

Take `C#CCNC1CCc2ccc(OC(=O)N(CC)CCCC)cc21` (stereo not drawn): the IC50 came out at 3.03 µM against Butyrylcholinesterase [10] and 72.4 µM against Acetylcholinesterase [11].

`C#CCN(C)C1CCc2cccc(OC(=O)N(C)CC)c21` (stereo not drawn): the results for the IC50 at Butyrylcholinesterase [12] and on Acetylcholinesterase [13] were 20 µM and 439 µM, respectively.

`C#CCNC1CCc2ccc(OC(=O)N(C)CCCC)cc21` (stereo not drawn): the values for the IC50 against Butyrylcholinesterase [14] and against Acetylcholinesterase [15] were 53.7 µM and 11.3 µM, respectively.

Take `C#CCNC1CCc2ccc(OC(=O)N(C)c3ccccc3)cc21` (stereo not drawn): the results for the IC50 at Butyrylcholinesterase [16] and against Acetylcholinesterase [17] were 16.6 µM and 550 nM, respectively.

With `CN(C)C(=O)Oc1cccc2c1CCC2N(C)C` (stereo not drawn), the figures for the half-inhibitory concentration (IC50) (in data set [18]; at Acetylcholinesterase [19]; in [20]) were 10 µM, 13 nM and above 1 mM, respectively.

On to `C#CCNC1CCc2c(OC(=O)N(C)C)cccc21` (stereo not drawn), for which the figures for the IC50 (in data set [21]; in [22]; at Acetylcholinesterase [23]) were 86 µM, 260 nM and 53 nM, respectively.

`CN(C)C(=O)Oc1ccc2c(c1)C(N)CC2` (stereo not drawn): the IC50 came out at 630 nM on Butyrylcholinesterase [24] and 80 µM in data set [25].

With `C#CCNC1CCc2c(Cl)cc(OC(=O)N(C)CCC)cc21.Cl` (stereo not drawn), the IC50 at Acetylcholinesterase [26] is 43.9 µM; in data set [28] it was 375 µM; in [33], 32 µM. For the same compound, the K obs was found to be 17 min⁻¹ in data set [27], 38 min⁻¹ in data set [29], 34 min⁻¹ in data set [30] and 22 min⁻¹ in data set [31]. For the same compound, the “Bimolecular carbamoylation rate constant (ki)” value in data set [32] came to 59 M⁻¹ min⁻¹.
